For one data set, the target named is T1, ATP-citrate synthase (Homo sapiens, UniProt P53396).
T1 sequence (P53396 whole entry): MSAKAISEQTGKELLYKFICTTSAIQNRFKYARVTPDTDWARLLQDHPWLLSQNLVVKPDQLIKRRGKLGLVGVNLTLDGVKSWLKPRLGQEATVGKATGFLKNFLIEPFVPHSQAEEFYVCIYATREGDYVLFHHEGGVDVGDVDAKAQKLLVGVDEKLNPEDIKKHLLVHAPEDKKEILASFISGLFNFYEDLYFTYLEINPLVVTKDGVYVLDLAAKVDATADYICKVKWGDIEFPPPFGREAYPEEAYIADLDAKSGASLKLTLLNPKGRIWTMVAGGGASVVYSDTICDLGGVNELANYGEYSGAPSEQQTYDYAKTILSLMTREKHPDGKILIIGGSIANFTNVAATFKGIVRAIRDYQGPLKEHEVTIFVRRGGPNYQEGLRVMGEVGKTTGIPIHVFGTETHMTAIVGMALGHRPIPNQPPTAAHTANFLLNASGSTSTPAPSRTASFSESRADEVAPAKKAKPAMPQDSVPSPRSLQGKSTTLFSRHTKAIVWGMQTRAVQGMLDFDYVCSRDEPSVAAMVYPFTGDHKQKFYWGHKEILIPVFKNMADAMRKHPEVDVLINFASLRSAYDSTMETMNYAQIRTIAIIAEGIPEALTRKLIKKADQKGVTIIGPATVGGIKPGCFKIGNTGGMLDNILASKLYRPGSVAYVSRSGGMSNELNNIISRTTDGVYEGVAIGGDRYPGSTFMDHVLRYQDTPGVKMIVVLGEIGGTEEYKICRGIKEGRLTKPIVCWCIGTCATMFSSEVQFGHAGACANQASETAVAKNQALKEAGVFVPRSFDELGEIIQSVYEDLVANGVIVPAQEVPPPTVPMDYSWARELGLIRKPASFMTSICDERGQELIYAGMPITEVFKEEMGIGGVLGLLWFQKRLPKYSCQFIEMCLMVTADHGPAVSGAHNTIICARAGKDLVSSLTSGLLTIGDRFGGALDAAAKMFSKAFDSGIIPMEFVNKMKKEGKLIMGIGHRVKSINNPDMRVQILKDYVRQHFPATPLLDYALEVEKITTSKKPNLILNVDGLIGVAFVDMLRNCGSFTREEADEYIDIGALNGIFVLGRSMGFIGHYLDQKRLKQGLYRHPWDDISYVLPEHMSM
Briefly: Inhibition of human recombinant ATP-citrate lyase. The procedure, abridged: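 Recombinant human ACL enzyme assay; values are at least two separate measurements.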

Data set [1] can be described thus: Tmax in mouse at 10 mg/kg, po. The note with it: in vivo.
A short description of data set [2]: Half life in mouse at 10 mg/kg, iv and po. It counts as ADME, organism-based. More on the design: dose 10 mg/kg, route oral. To be noted: in vivo. In short, it runs like this:
(§1)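 Mice dosed at 10 mg/kg both iv and po; vehicle 10% ethanol, 45% water, 45% PEG-400. Standard PK parameters derived: oral bioavailability, half-life, Cmax (po), Tmax (po), total body clearance.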

The target in a further data set is Acetyl-CoA carboxylase 2 (Homo sapiens, UniProt O00763). The data set is described as follows: Inhibition of human ACC2.
Acetyl-CoA carboxylase 2, sequence (O00763 whole entry): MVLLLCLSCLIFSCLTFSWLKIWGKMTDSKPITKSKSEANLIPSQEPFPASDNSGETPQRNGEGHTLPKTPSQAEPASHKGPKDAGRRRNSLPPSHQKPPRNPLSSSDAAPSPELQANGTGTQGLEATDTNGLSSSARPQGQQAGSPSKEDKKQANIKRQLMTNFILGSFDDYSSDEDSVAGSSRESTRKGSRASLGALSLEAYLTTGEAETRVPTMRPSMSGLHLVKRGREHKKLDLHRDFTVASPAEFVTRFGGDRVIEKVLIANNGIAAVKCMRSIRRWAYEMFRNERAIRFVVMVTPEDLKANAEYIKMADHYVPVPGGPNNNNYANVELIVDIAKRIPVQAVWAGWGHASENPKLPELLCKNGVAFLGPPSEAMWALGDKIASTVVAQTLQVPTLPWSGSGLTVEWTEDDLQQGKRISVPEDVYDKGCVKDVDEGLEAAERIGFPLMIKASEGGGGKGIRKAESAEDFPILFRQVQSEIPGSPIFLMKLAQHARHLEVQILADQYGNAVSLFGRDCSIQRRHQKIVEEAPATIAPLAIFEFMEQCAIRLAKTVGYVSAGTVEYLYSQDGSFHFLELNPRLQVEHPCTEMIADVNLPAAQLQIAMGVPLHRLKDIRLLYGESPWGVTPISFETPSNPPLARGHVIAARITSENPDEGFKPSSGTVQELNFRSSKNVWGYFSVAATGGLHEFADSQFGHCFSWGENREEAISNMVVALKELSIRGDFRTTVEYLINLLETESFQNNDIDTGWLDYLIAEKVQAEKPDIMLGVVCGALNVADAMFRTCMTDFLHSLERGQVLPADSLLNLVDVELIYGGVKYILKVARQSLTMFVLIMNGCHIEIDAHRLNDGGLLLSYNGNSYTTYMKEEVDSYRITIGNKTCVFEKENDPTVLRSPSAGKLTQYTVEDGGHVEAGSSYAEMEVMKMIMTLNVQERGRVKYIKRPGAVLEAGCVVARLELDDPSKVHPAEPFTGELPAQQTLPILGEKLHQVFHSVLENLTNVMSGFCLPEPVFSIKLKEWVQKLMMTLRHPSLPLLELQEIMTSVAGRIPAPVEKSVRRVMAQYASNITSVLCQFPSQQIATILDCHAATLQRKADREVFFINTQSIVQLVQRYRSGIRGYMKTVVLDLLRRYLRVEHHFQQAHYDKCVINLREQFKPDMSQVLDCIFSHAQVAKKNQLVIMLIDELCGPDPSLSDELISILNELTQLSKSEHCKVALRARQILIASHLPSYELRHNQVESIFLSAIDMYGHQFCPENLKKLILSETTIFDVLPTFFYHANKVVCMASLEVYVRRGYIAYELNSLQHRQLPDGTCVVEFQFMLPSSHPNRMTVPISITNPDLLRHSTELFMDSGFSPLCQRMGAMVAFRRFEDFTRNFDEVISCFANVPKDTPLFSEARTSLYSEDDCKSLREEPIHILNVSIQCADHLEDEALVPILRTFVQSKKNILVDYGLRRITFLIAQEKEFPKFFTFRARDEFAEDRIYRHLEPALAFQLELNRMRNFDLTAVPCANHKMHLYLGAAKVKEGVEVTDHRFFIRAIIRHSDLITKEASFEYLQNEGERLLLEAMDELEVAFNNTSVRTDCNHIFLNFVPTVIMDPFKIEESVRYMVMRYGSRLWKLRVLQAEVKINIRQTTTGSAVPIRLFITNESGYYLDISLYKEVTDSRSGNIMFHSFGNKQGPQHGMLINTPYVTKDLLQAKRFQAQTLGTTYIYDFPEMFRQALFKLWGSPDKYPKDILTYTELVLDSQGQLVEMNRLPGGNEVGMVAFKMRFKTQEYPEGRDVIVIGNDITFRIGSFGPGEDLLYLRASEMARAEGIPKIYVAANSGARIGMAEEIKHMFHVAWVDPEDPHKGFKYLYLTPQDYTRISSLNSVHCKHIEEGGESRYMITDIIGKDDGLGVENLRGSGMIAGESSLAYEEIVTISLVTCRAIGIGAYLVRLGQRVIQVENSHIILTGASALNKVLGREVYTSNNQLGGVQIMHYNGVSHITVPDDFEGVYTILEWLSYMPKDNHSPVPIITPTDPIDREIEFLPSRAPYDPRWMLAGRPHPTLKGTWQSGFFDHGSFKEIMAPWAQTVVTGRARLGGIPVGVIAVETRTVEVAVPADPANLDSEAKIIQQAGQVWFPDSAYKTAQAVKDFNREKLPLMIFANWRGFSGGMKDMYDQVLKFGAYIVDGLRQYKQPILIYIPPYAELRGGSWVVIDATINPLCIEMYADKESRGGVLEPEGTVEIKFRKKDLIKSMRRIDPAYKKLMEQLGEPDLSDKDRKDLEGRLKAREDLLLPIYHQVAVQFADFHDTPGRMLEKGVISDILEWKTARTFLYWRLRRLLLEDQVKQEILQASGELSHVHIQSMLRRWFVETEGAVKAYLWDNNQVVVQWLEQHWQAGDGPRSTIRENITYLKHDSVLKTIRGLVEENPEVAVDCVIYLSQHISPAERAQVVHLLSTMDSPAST
In data set [3] the test system is Mus musculus. Briefly: Reduction of cholesterol level in high-fat diet C57BL/6 mouse at 100 mg/kg. It counts as functional. More on the design: scale not given: the % may be the effect or the level left. The procedure, abridged: (§2)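 Eight-week-old C57BL/6 mice (~30 g), five per group. High-fat diet (30% coconut oil, 45% sucrose) admixed with compound to give 10 or 100 mg/kg/day, versus high-fat and normal-chow controls, for 34 days. Food intake and body weight tracked; plasma lipids and fasting glucose assessed weekly. Lipid/glucose changes expressed as % reduction versus high-fat controls at day 29.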

Data set [4] is described as follows: Oral bioavailability in mouse at 10 mg/kg. The note with it: in vivo. It counts as ADME, organism-based. The procedure, abridged: as §1
Data set [5] has as its system Mus musculus. Briefly: Reduction of fasting plasma glucose level in C57BL/6 mouse at 10 mg/kg. It counts as functional. More on the design: scale not given: the % may be the effect or the level left. The procedure, abridged:
as §2

In data set [6] the test system is Mus musculus. Briefly: Increase in food consumption in normal fat diet C57BL/6 mouse at 10 mg/kg. The class given is functional.
The subject of data set [7] is Mus musculus. The data set is described as follows: Reduction of triglycerides in high-fat diet C57BL/6 mouse at 10 mg/kg. It counts as functional. More on the design: scale not given: the % may be the effect or the level left. The procedure, abridged:
as §2

Data set [8] concerns Mus musculus. Briefly: Reduction of fat in high-fat diet C57BL/6 mouse at 10 mg/kg after 34 days. More on the design: scale not given: the % may be the effect or the level left.
Data set [9] deals with Mus musculus. The data set is described as follows: Reduction of fat in high-fat diet C57BL/6 mouse at 100 mg/kg after 34 days. More on the design: scale not given: the % may be the effect or the level left.
Data set [10] concerns Mus musculus. Briefly: Reduction of cholesterol level in high-fat diet C57BL/6 mouse at 10 mg/kg. More on the design: scale not given: the % may be the effect or the level left. It counts as functional. The procedure, abridged: as §2
Data set [11] concerns Mus musculus. Briefly: Reduction of body weight gain in high-fat diet C57BL/6 mouse at 10 mg/kg after 29 days. It counts as functional. The arrangement: scale not given: the % may be the effect or the level left. In short, it runs like this: as §2
Data set [12] relates to Mus musculus. The data set is described as follows: Increase in food consumption in high-fat diet C57BL/6 mouse at 10 mg/kg. It counts as functional. In short, it runs like this:
as §2

Data set [13] deals with Mus musculus. The data set is described as follows: Reduction of triglycerides in high-fat diet C57BL/6 mouse at 100 mg/kg. The class given is functional. The arrangement: scale not given: the % may be the effect or the level left. The procedure, abridged:
as §2

Data set [14] relates to HepG2. The data set is described as follows: Cytotoxicity against HepG2 cells upto 50 uM by Alamar blue assay. The note with it: Homo sapiens. (In general: Alamar Blue is a resazurin reagent that responds to reducing activity.)
Data set [15] has as its system Mus musculus. Briefly: Reduction of fasting plasma glucose level in C57BL/6 mouse at 100 mg/kg. It counts as functional. More on the design: scale not given: the % may be the effect or the level left. In short, it runs like this:
as §2

Data set [16] concerns Mus musculus. The data set is described as follows: Reduction of body weight gain in high-fat diet C57BL/6 mouse at 100 mg/kg after 29 days. The class given is functional. More on the design: scale not given: the % may be the effect or the level left. The procedure, abridged: as §2
Data set [17] can be described thus: Cmax in mouse at 10 mg/kg, po. The class given is ADME, organism-based. More on the design: dose 10 mg/kg, route oral. To be noted: in vivo. The procedure, abridged:
as §1

Data set [18] deals with HepG2. The data set is described as follows: Inhibition of total lipid synthesis HepG2 cells assessed as incorporation of [14C]total lipids after 6 hrs. The class given is functional, cell-based. To be noted: Homo sapiens, HepG2, 6 h. The procedure, abridged:
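HepG2 cells incubated 6 h after compound addition, with [14C]-alanine present for the final 4 h; label incorporation into total lipid measured.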

Another data set deals with Acetyl-CoA carboxylase 1 (Homo sapiens, UniProt Q13085). Briefly: Inhibition of human ACC1.

The values below come from ChEMBL document CHEMBL1139904, “2-hydroxy-N-arylbenzenesulfonamides as ATP-citrate lyase inhibitors” (Bioorg Med Chem Lett, 2007).

A word on the IC50: it is the concentration that inhibits the measured activity by half. By Tmax is commonly meant the time at which the peak concentration occurs. What is called half-life is how long it takes for the measured level to halve. A word on the bioavailability: it is dose-corrected exposure relative to a reference, in per cent. The term Cmax denotes the highest concentration seen after dosing.

As for `CC(C)(C)c1cc(NS(=O)(=O)c2cc(Cl)cc(Cl)c2O)cc(C(C)(C)C)c1`, the IC50 at ATP-citrate synthase came out at 1.1 µM.

Turning to `O=S(=O)(Nc1cc(F)cc(F)c1)c1cc(Cl)cc(Cl)c1O`, the IC50 at ATP-citrate synthase worked out at 7.6 µM.

As to `O=C(O)C[C@@](O)(C[C@H](O)CCCCCCc1ccc(Cl)cc1Cl)C(=O)O`, on ATP-citrate synthase, the IC50 was 2.1 µM.

With `CCCCCCc1ccc(NS(=O)(=O)c2cc(Cl)cc(Cl)c2O)cc1`, the IC50 at ATP-citrate synthase was determined as 6.9 µM.

With `O=S(=O)(Nc1c(-c2ccccc2)cc(-c2ccccc2)cc1-c1ccccc1)c1cc(Cl)cc(Cl)c1O`, the IC50 at ATP-citrate synthase was 0.19 µM.

On to `CC(=O)N(C)c1ccc(NS(=O)(=O)c2cc(Cl)cc(Cl)c2O)cc1`, for which, at ATP-citrate synthase, the 50% inhibitory concentration (IC50) is 10.9 µM.

On to `O=C(OC/C=C\c1ccccc1)c1ccccc1NS(=O)(=O)c1cc(Cl)cc(Cl)c1O`, for which the IC50 on ATP-citrate synthase amounted to 0.34 µM.

As for `CC1CCC(C(C)C)C(OC(=O)c2ccccc2NS(=O)(=O)c2cc(Cl)cc(Cl)c2O)C1` (stereo not drawn), the IC50 at ATP-citrate synthase is 0.37 µM.

On to `O=S(=O)(Nc1cc(Cl)cc(Cl)c1)c1cc(Cl)cc(Cl)c1O`, for which, at ATP-citrate synthase, the IC50 was 2.3 µM.

Regarding `O=C(O)C[C@@](O)(C(=O)O)[C@H](O)C(=O)O`, the IC50 at ATP-citrate synthase was determined as 0.15 µM.

Consider `CC(C)(C)c1ccc(C(C)(C)C)c(NS(=O)(=O)c2cc(Cl)cc(Cl)c2O)c1`, for which the IC50 on ATP-citrate synthase turned out to be 5.6 µM.

`COc1ccc(-c2ccccc2)cc1NS(=O)(=O)c1cc(Cl)cc(Cl)c1O`: in data set [1], the Tmax is 0.5 h. Further, in data set [2], the half-life was 2.1 h. Further, the IC50 on Acetyl-CoA carboxylase 2 turned out to be 12 µM; on ATP-citrate synthase, 0.13 µM; in the data set with HepG2 [18] it was 8 µM; against Acetyl-CoA carboxylase 1 it was 6 µM. Besides, the Activity was -19% with Mus musculus [3]; -48% in the data set with Mus musculus [5]; 4 g/day with Mus musculus [6]; -26% with Mus musculus [7]; 12.9% in the data set with Mus musculus [8]; 7.3% in the data set with Mus musculus [9]. The Activity is -9% in the data set with Mus musculus [10]; 7.2% in the data set with Mus musculus [11]; 3.2 g/day in the data set with Mus musculus [12]; -26% with Mus musculus [13]; “Not toxic” with HepG2 [14]; -32% with Mus musculus [15]. Moreover, in the data set with Mus musculus [16], the Activity worked out at 3%. For the same compound, in data set [4], the bioavailability worked out at 55%. In data set [17], this compound had a Cmax of 13 µM.

Regarding `O=S(=O)(Nc1cccc(Oc2ccccc2)c1)c1cc(Cl)cc(Cl)c1O`, on ATP-citrate synthase, the half-maximal inhibitory concentration (IC50) amounted to 8.1 µM.
